As a reminder, the MIC is the smallest concentration in the dilution series that meets the test's criterion for growth inhibition. The term solubility (kinetic) denotes solubility judged after dilution from a stock solution rather than from solid.

The subject of one data set is Escherichia coli. The experiment in a line: Antimicrobial activity against tolc-defecient Escherichia coli BW25113 after 17 hrs by two-fold serial dilution technique. It counts as functional. As to conditions: BW25113, 17 h. A digest of the protocol:
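MIC by serial dilution following a CLSI protocol. E. coli BW25113 ΔtolC was grown in M8 medium.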

In data set [1] the test system is Caulobacter vibrioides. The experiment in a line: Antimicrobial activity against Caulobacter crescentus CB15N after 17 hrs by two-fold serial dilution technique. It is filed as functional.
Data set [2] concerns Caulobacter vibrioides. The data set can be described thus: Antimicrobial activity against Caulobacter crescentus CB15N assessed as cell division arrest after the initiation of midcell constriction at MIC after 17 hrs by phase contrast microscopy. It counts as functional, organism-based. A digest of the protocol: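 C. crescentus CB15N cells were incubated with compound for 17 h, then imaged to score cell-division phenotype at the midcell constriction stage.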

The nature of data set [3]: Solubility of the compound by light scattering fluorescence spectrophotometry. It counts as physicochemical. A digest of the protocol: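 Solubility was measured in M8 medium containing 2% DMSO by a light-scattering assay.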
Data set [4] has as its system Caulobacter vibrioides. The experiment in a line: Bacteristatic activity against Caulobacter crescentus CB15N assessed as inhibition of cell growth at 2.5 to 20 uM by plate reader analysis. It counts as functional, organism-based.
A further data set concerns Klebsiella pneumoniae. The experiment in a line: Antimicrobial activity against clinical isolates of Klebsiella pneumoniae by serial dilution technique. It counts as functional. A digest of the protocol:
(§1)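 Clinical pathogenic isolates were tested for growth inhibition in M8 medium.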

The next data set concerns Salmonella typhimurium. The experiment in a line: Antimicrobial activity against clinical isolates of Salmonella typhimurium by serial dilution technique. It counts as functional, Salmonella enterica subsp. enterica serovar Typhimurium. Particulars: Salmonella enterica. A digest of the protocol:
as §1

Another data set deals with Shigella boydii. The experiment in a line: Antimicrobial activity against clinical isolates of Shigella boydii by serial dilution technique. It counts as functional. A digest of the protocol: as §1
For a further data set, the system named is Morganella morganii. The data set can be described thus: Antimicrobial activity against clinical isolates of Morganella morganii by serial dilution technique. It is filed as functional. A digest of the protocol: as §1
A further data set concerns Vibrio cholerae. The experiment in a line: Antimicrobial activity against clinical isolates of Vibrio cholerae by serial dilution technique. It is filed as functional.
The test system of a further data set is Acinetobacter baumannii. The experiment in a line: Antimicrobial activity against clinical isolates of Acinetobacter baumannii by serial dilution technique. It counts as functional. A digest of the protocol:
as §1

Another data set has as its system Klebsiella aerogenes. The data set can be described thus: Antimicrobial activity against clinical isolates of Enterobacter aerogenes by serial dilution technique. It is filed as functional. A digest of the protocol: as §1

In brackets after ≈: the same amount, converted by molar mass. Activity calls are given as the source filed them. A value given as a limit tells only on which side of the number the result lay.

In the case of `Cc1nc2ccncc2n1CCC(=O)N/N=C/c1c(O)ccc2ccccc12`, the MIC was 25 µM (≈ 9.34 µg/mL) in the data set with Escherichia coli and 10 µM (≈ 3.73 µg/mL) in the data set with Caulobacter vibrioides [1].

Turning to `Cc1nc2ccccc2n1CCC(=O)N/N=C/c1c(O)ccc2cc(O)ccc12`, the values for the MIC against Escherichia coli and in the data set on Caulobacter vibrioides [1] were 12.5 µM (≈ 4.86 µg/mL) and 5 µM (≈ 1.94 µg/mL), respectively.

Turning to `Cc1nccn1CCC(=O)N/N=C/c1c(O)ccc2ccccc12`, the result with Caulobacter vibrioides [2] was Active. For the same molecule, the minimum inhibitory concentration (MIC) against Escherichia coli was found to be 12.5 µM (≈ 4.03 µg/mL); in the data set with Caulobacter vibrioides [1], 7.5 µM (≈ 2.42 µg/mL). In data set [3], the kinetic solubility turned out to be 10 µM (≈ 3.22 µg/mL).

Take `[N-]=[N+]=NCc1nc2ccccc2n1CCC(=O)N/N=C/c1c(O)ccc2ccccc12`: the result in the data set on Caulobacter vibrioides [2] was Active. Besides, the minimum inhibitory concentration (MIC) with Escherichia coli amounted to 12.5 µM (≈ 5.17 µg/mL); with Caulobacter vibrioides [1] it was 5 µM (≈ 2.07 µg/mL). The solubility (kinetic) in data set [3] came out at 20 µM (≈ 8.27 µg/mL).

Take `C/C(=N\NC(=O)CCn1c(C)nc2ccccc21)c1c(O)ccc2ccccc12`: the minimum inhibitory concentration (MIC) in the data set with Escherichia coli is over 50 µM; with Caulobacter vibrioides [1], over 20 µM.

On to `Cc1nc2cnccc2n1CCC(=O)N/N=C/c1c(O)ccc2ccccc12`, for which the result in the data set with Caulobacter vibrioides [2] was Active. Besides, the MIC against Escherichia coli was 12.5 µM (≈ 4.67 µg/mL); in the data set with Caulobacter vibrioides [1], 5 µM (≈ 1.87 µg/mL). This molecule also yielded a kinetic solubility in [3] of 90 µM (≈ 33.6 µg/mL).

Regarding `COc1ccc2ccccc2c1/C=N/NC(=O)CCn1c(C(F)(F)F)nc2ccccc21`, the MIC against Escherichia coli was over 50 µM; in the data set with Caulobacter vibrioides [1] it was over 20 µM.

Take `Cc1nc2cc(Cl)ccc2n1CCC(=O)N/N=C/c1c(O)ccc2ccccc12`: the outcome in the data set on Caulobacter vibrioides [2] and in the data set with Caulobacter vibrioides [4] was Active. For the same molecule, the MIC against Escherichia coli stood at 7.5 µM (≈ 3.05 µg/mL); with Caulobacter vibrioides [1] it was 5 µM (≈ 2.03 µg/mL). In [3], this molecule returned a kinetic solubility of 210 µM (≈ 85.4 µg/mL).

Turning to `O=C(CCn1c(C(F)(F)F)nc2ccccc21)N/N=C/c1c(O)ccc2ccccc12`, the figures for the MIC in the data set with Escherichia coli and in the data set with Caulobacter vibrioides [1] were over 50 µM and 7.5 µM (≈ 3.2 µg/mL), respectively. Besides, the solubility (kinetic) in data set [3] was determined as 30 µM (≈ 12.8 µg/mL).

Turning to `Cc1nc2ccccc2n1CCC(=O)NNCc1c(O)ccc2ccccc12`, the MIC against Escherichia coli was found to be 50 µM (≈ 18.7 µg/mL); with Caulobacter vibrioides [1], 40 µM (≈ 15 µg/mL).

In the case of `Cc1nc2ccccc2n1CCC(=O)N/N=C/c1c(O)ccc2ccccc12`, the MIC against Klebsiella pneumoniae was over 50 µM; against Escherichia coli it was 12.5 µM (≈ 4.66 µg/mL); against Salmonella typhimurium, 50 µM (≈ 18.6 µg/mL); in the data set with Shigella boydii, 50 µM (≈ 18.6 µg/mL); with Morganella morganii, over 50 µM; with Vibrio cholerae, 6 µM (≈ 2.23 µg/mL). For the same molecule, the MIC was found to be 50 µM (≈ 18.6 µg/mL) with Acinetobacter baumannii, 50 µM (≈ 18.6 µg/mL) with Klebsiella aerogenes and 5 µM (≈ 1.86 µg/mL) against Caulobacter vibrioides [1]. Moreover, the result with Caulobacter vibrioides [2] was Active. The molecule also returned a kinetic solubility in [3] of 20 µM (≈ 7.45 µg/mL).

For `C=CCOc1ccc2ccccc2c1/C=N/NC(=O)CCn1c(C)nc2ccccc21`, the minimal inhibitory concentration (MIC) with Escherichia coli is over 50 µM; in the data set with Caulobacter vibrioides [1], over 20 µM.

With `CN(C)Cc1nc2ccccc2n1CCC(=O)N/N=C/c1c(O)ccc2ccccc12`, the minimal inhibitory concentration (MIC) in the data set with Escherichia coli was determined as 12.5 µM (≈ 5.19 µg/mL); against Caulobacter vibrioides [1] it was 5 µM (≈ 2.08 µg/mL). Further, the kinetic solubility in [3] was 90 µM (≈ 37.4 µg/mL).

Consider `Cc1nc2cc(Cl)c(Cl)cc2n1CCC(=O)N/N=C/c1c(O)ccc2ccccc12`, for which the MIC in the data set with Klebsiella pneumoniae is 50 µM (≈ 22.1 µg/mL); in the data set with Escherichia coli, 6.3 µM (≈ 2.78 µg/mL); with Salmonella typhimurium it was 25 µM (≈ 11 µg/mL); with Shigella boydii it was 25 µM (≈ 11 µg/mL); against Morganella morganii it was over 50 µM; against Vibrio cholerae it was 3 µM (≈ 1.32 µg/mL). The results for the MIC in the data set with Acinetobacter baumannii, against Klebsiella aerogenes and in the data set on Caulobacter vibrioides [1] were 50 µM (≈ 22.1 µg/mL), 12 µM (≈ 5.3 µg/mL) and 3.8 µM (≈ 1.68 µg/mL), respectively. Besides, the result in the data set with Caulobacter vibrioides [2] and in the data set with Caulobacter vibrioides [4] was Active. Further, in data set [3], the kinetic solubility was found to be 90 µM (≈ 39.7 µg/mL).

Take `Cc1nc2ccccc2n1CCCC(=O)N/N=C/c1c(O)ccc2ccccc12`: the outcome with Caulobacter vibrioides [2] was Active. Besides, the minimal inhibitory concentration (MIC) in the data set with Escherichia coli is 10 µM (≈ 3.86 µg/mL); against Caulobacter vibrioides [1], 5 µM (≈ 1.93 µg/mL). Further, the kinetic solubility in [3] came out at 120 µM (≈ 46.4 µg/mL).

Turning to `O=C(CCn1cnc2ccccc21)N/N=C/c1c(O)ccc2ccccc12`, in the data set with Caulobacter vibrioides [2], the outcome was Active. For the same molecule, the MIC turned out to be 12.5 µM (≈ 4.48 µg/mL) in the data set with Escherichia coli and 7.5 µM (≈ 2.69 µg/mL) against Caulobacter vibrioides [1]. For the same molecule, in data set [3], the solubility (kinetic) came to 30 µM (≈ 10.8 µg/mL).

`Cc1nc2ccccc2n1CCC(=O)N/N=C/c1ccccc1F`: the results for the MIC against Escherichia coli and in the data set with Caulobacter vibrioides [1] were over 50 µM and over 20 µM, respectively.

Regarding `Cc1nc2ccccc2n1CC(=O)N/N=C/c1c(O)ccc2ccccc12`, the minimal inhibitory concentration (MIC) in the data set with Escherichia coli stood at 25 µM (≈ 8.96 µg/mL); in the data set with Caulobacter vibrioides [1], 5 µM (≈ 1.79 µg/mL). In data set [3], this molecule returned a solubility (kinetic) of 20 µM (≈ 7.17 µg/mL).

For the molecule `Cc1nc2ccccc2n1CCC(=O)N/N=C/c1ccccc1O`, the MIC is 50 µM (≈ 16.1 µg/mL) in the data set on Escherichia coli and 15 µM (≈ 4.84 µg/mL) in the data set on Caulobacter vibrioides [1].

As for `Cc1nc2ccccc2n1CCC(=O)N/N=C/c1ccc(F)c2ccccc12`, the MIC in the data set with Escherichia coli is over 50 µM; in the data set on Caulobacter vibrioides [1], over 20 µM.

For the molecule `COc1ccc2ccccc2c1/C=N/NC(=O)CCn1c(C)nc2ccccc21`, the minimal inhibitory concentration (MIC) with Escherichia coli is over 50 µM; with Caulobacter vibrioides [1] it was over 20 µM.

Turning to `Cc1nc2ccccc2n1CCC(=O)N/N=C/c1ccc(O)c2ccccc12`, the MIC in the data set with Escherichia coli was over 50 µM; in the data set with Caulobacter vibrioides [1], over 20 µM.

For `Cc1nc2ccccc2n1CCC(=O)N/N=C/c1ccc(N(C)C)c2ccccc12`, the MIC in the data set on Escherichia coli is over 50 µM; against Caulobacter vibrioides [1] it was over 20 µM.

Turning to `Cc1nc2ccccc2n1CCC(=O)N/N=C/c1cccc2ccccc12`, the MIC in the data set with Escherichia coli was 50 µM (≈ 17.8 µg/mL); with Caulobacter vibrioides [1] it was over 20 µM.

Regarding `CC(=O)Oc1ccc2ccccc2c1/C=N/N(C(C)=O)C(=O)CCn1c(C)nc2ccccc21`, the results for the MIC with Escherichia coli and in the data set on Caulobacter vibrioides [1] were 50 µM (≈ 22.8 µg/mL) and over 40 µM, respectively.

The values above are taken from ChEMBL document CHEMBL2429825, “Structure-activity studies of divin: an inhibitor of bacterial cell division” (ACS Med Chem Lett, 2013).
